Assay results reported in ChEMBL document CHEMBL1127483, “Synthesis and structure activity relationships of cis- and trans-2,3,4,4a,9,9a-hexahydro-1H-indeno[2,1-c]pyridines for 5-HT receptor subtypes” (J Med Chem, 1994).

Assays:
[1] = target: 5-hydroxytryptamine receptor 1B (Rattus norvegicus, UniProt P28564); assay: Inhibition of [3H]5-HT binding to 5-hydroxytryptamine 1B receptor
Procedure, shortened: (§1)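 [3H]5-HT binding to 5-HT1 sites. The 5-HT1A component was distinguished by masking 5-HT1A sites with 1 µM S-spiroxatrine. Values are geometric means.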

[2] = target: T1, 5-hydroxytryptamine receptor 1A (Rattus norvegicus, UniProt P19327); assay: Binding affinity for 5-hydroxytryptamine 1A receptor with [3H]5-HT; procedure, shortened: as §1
T1 sequence (P19327 whole entry): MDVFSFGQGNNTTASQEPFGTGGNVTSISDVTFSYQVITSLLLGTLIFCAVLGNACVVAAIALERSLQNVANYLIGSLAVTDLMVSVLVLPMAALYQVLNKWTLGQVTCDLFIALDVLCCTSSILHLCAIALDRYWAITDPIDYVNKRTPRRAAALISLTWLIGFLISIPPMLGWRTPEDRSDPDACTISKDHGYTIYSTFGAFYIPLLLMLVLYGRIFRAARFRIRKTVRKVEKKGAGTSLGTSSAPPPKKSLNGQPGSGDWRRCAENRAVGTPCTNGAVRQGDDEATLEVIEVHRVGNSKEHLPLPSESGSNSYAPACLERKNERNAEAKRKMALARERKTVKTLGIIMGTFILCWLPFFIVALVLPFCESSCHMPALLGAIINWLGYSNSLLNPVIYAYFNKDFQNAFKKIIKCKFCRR

[3] = target: Serotonin 2 (5-HT2) receptor (Rattus norvegicus, UniProt P30994+P08909+P14842); assay: Displacement of [3H]ketanserin from 5-hydroxytryptamine 2 receptor; assay type: protein assay

Sequence of 5-hydroxytryptamine receptor 1B (P28564 whole entry): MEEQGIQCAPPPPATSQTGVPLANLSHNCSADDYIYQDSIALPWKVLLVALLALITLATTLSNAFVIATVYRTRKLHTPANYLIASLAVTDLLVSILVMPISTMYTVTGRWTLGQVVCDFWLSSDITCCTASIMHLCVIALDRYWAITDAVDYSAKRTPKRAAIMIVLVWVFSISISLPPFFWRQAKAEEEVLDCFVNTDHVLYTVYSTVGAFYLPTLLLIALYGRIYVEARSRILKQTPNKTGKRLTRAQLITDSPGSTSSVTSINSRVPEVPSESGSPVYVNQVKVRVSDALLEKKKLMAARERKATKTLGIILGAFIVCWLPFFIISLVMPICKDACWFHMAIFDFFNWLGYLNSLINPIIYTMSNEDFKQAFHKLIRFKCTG

| Compound | Ki [1] | Ki [2] | Ki [3] |
| --- | --- | --- | --- |
| CCCN1CC[C@H]2c3c(cccc3OC)C[C@@H]2C1 | 5010 nM | 76.2 nM | 688 nM |
| COc1cccc2c1[C@@H]1CCN(CCCCN3C(=O)CC4(CCCC4)CC3=O)C[C@@H]1C2 | 13600 nM | 54.5 nM | 35.9 nM |
| COc1cccc2c1[C@@H]1CCN(CCCN3C(=O)CC4(CCCC4)CC3=O)C[C@@H]1C2 | 96400 nM | 692 nM | 17.4 nM |
| COc1cccc2c1[C@@H]1CCN(CCCN3C(=O)CC4(CCCC4)CC3=O)C[C@H]1C2 | 7360 nM | 51.2 nM | 15.9 nM |
| CCCN1CC[C@H]2c3c(cccc3OC)C[C@H]2C1 | 48500 nM |  | 965 nM |
| CCCN(CCC)C1CCc2cccc(O)c2C1 (stereo not given) [8-OH-DPAT] |  |  | > 10000 nM |

More lines, in order of falling Ki [1], values ahead:

| Ki [1] | Ki [2] | Ki [3] | Compound |
| --- | --- | --- | --- |
| 1310 nM | 3.6 nM | 2.58 nM | COc1cccc2c1C1CCN(CCCCN3C(=O)C4C5C=CC(C6C=CC65)C4C3=O)CC1C2.Cl (trans isomer) |
| 888 nM | 0.588 nM | 28.9 nM | COc1cccc2c1C1CCN(CCNC(=O)c3ccc(F)cc3)CC1C2 (stereo not given) |
| 845 nM | 0.891 nM | 3 nM | COc1cccc2c1C1CCN(CCCN3C(=O)c4ccccc4S3(=O)=O)CC1C2 (stereo not given) |
| 800 nM | 1.65 nM | 9.3 nM | COc1cccc2c1[C@@H]1CCN(CCCCN3C(=O)CC4(CCCC4)CC3=O)C[C@H]1C2 |
| 325 nM | 1.98 nM | 33.4 nM | COc1cccc2c1C1CCN(CCCCN3C(=O)c4ccccc4S3(=O)=O)CC1C2 (stereo not given) |
